Test results taken from ChEMBL document CHEMBL1154114, “7-((4-Substituted)piperazin-1-yl) derivatives of ciprofloxacin: synthesis and in vitro biological evaluation as potential antitumor agents” (Bioorg Med Chem, 2009).

Key:
PC-3 [1] = assay: Antitumor activity against human PC3 cells after 5 days by MTT assay; format: functional, cell-based; conditions: PC-3, 120 h
Outline: (§1)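 Five human cancer lines (prostate PC-3, glioblastoma U373-MG, colorectal LoVo, NSCLC A549, breast MCF-7) plated at 10⁴ to 3×10⁴ cells/mL depending on cell type, allowed 24 h to attach, then cultured 120 h with or without drug at nine concentrations. MTT reduction to formazan read at 570 nm (reference 630 nm).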

[2] = Antitumor activity against human U373MG cells after 5 days by MTT assay; format: functional, cell-based, U-373MG ATCC; conditions: U373 MG, 120 h; outline: as §1
LoVo [3] = assay: Antitumor activity against human LoVo cells after 5 days by MTT assay; format: functional, cell-based; conditions: 120 h; outline: as §1
A549 [4] = assay: Antitumor activity against human A549 cells after 5 days by MTT assay; format: functional, cell-based; conditions: A549, 120 h; outline: as §1
MCF7 [5] = assay: Antitumor activity against human MCF7 cells after 5 days by MTT assay; format: functional, cell-based; conditions: MCF7, 120 h; outline: as §1
[6] = Toxicity in ip dosed B6D2F1 mouse assessed as maximum tolerated dose after 28 days; format: organism-based; conditions: in vivo
Outline: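 Healthy mice, three per group, each given a single ip dose and observed for up to 28 days. The MTD index is the highest single dose given without causing any deaths in the group.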

HeLa [7] = assay: Inhibition of human HeLa cell proliferation assessed as bromodeoxyuridine incorporation during DNA synthesis after 48 hrs by ELISA; format: functional, cell-based
MG-63 = assay: Inhibition of human MG63 cell proliferation assessed as bromodeoxyuridine incorporation during DNA synthesis after 48 hrs by ELISA; format: functional, cell-based; conditions: MG-63, 48 h
NCI-H460 [8] = assay: Inhibition of human NCI-H460 cell proliferation by sulphorodhamine B assay; format: functional, cell-based
HeLa [9] = assay: Inhibition of human HeLa cell proliferation; format: functional, cell-based
MCF7 [10] = assay: Inhibition of human MCF7 cell proliferation by MTT assay; format: functional, cell-based
MCF7 [11] = assay: Inhibition of human MCF7 cell proliferation after 5 days by MTT assay; format: functional, cell-based; conditions: MCF7, 120 h; outline: as §1
A-431 = assay: Inhibition of human A431 cell proliferation by MTT assay; format: functional, cell-based
EJ = assay: Inhibition of human EJ cell proliferation by MTT assay; format: functional, cell-based
SW480 = assay: Inhibition of human SW480 cell proliferation by MTT assay; format: functional, cell-based
KB = assay: Inhibition of human KB cell proliferation by MTT assay; format: functional, cell-based
SK-MEL = assay: Inhibition of human SK-MEL cell proliferation by MTT assay; format: functional, cell-based
MC3T3-E1 = assay: Inhibition of mouse MC3T3-E1 cell proliferation after 48 to 72 hrs; format: functional, cell-based
[12] = Inhibition of mouse NIH/3T3 cell proliferation by MTT assay; format: cell-based; conditions: NIH3T3
V79 = assay: Inhibition of chinese hamster V79 cell proliferation assessed as bromodeoxyuridine incorporation during DNA synthesis after 48 hrs by ELISA; conditions: Cricetulus griseus, V79, 48 h
K562 = assay: Inhibition of human K562 cell proliferation by sulphorodhamine B assay; format: functional, cell-based
NCI-H460 [13] = assay: Induction of apoptosis in human NCI-H460 cells at 120 uM by sulphorodhamine B assay; format: functional
[14] = target: DNA topoisomerase 2-alpha (Homo sapiens) (UniProt P11388); assay: Inhibition of topoisomerase 2-mediated DNA relaxation activity in human HeLa cells by Oomori method; format: cell-based
Sequence of DNA topoisomerase 2-alpha (Homo sapiens) (P11388 whole entry): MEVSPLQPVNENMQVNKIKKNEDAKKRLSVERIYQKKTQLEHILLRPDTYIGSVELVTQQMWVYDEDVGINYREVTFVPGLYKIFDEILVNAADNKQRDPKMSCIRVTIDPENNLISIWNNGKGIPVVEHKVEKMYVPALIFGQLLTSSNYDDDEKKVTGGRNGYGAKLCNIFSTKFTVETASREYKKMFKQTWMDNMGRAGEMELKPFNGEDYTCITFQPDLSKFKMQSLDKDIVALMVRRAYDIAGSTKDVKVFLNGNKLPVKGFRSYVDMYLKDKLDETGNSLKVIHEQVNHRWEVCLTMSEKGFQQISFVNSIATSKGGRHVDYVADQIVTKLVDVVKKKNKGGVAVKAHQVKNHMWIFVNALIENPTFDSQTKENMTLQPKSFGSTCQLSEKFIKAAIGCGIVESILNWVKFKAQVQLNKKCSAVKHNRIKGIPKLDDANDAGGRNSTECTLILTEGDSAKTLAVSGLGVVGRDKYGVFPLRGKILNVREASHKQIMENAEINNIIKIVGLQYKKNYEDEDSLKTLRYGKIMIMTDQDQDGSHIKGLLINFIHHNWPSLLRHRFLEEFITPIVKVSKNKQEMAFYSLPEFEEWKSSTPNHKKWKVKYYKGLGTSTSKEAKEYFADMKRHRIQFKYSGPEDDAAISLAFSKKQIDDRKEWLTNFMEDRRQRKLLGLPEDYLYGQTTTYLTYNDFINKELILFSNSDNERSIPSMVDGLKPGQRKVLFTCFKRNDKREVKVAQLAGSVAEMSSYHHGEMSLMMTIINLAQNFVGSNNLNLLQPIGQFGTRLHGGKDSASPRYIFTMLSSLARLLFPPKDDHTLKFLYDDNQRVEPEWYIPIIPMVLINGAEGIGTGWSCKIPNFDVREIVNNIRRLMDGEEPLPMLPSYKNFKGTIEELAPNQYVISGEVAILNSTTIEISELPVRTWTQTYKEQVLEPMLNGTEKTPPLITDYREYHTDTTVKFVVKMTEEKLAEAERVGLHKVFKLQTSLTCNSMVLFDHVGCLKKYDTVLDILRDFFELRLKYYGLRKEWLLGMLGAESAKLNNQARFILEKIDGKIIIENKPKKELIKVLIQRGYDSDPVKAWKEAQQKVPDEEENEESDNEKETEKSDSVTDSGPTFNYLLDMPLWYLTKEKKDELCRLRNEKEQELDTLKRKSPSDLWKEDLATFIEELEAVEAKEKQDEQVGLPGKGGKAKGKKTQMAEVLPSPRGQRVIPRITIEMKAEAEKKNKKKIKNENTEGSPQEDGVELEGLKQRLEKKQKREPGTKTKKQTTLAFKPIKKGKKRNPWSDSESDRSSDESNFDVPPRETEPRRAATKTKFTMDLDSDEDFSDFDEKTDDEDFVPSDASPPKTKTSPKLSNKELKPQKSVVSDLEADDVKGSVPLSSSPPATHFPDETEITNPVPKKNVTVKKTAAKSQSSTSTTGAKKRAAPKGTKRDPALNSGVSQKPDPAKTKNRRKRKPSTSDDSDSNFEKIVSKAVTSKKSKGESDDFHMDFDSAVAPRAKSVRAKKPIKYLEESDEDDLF

HT-29 [15] = assay: Inhibition of human HT-29 cell proliferation; format: functional, cell-based
[16] = target: DNA topoisomerase 2-alpha (Homo sapiens) (UniProt P11388); assay: Inhibition of human topoisomerase 2 assessed as conversion of catenated to decatenated form of kDNA
DU-145 = assay: Inhibition of human DU145 cell proliferation; format: functional, cell-based
B16 = assay: Inhibition of mouse B16 cell proliferation; format: functional, cell-based
NCI-H226 = assay: Inhibition of human NCI-H226 cell proliferation; format: functional, cell-based
[17] = Inhibition of human MDA231 cell proliferation; format: functional, cell-based; conditions: MDA-MB-231
[18] = target: DNA topoisomerase 2-alpha (Homo sapiens) (UniProt P11388); assay: Inhibition of human topoisomerase 2-mediated DNA unwinding activity
A549 [19] = assay: Antitumor activity against human A549 cells after 3 days by MTT assay; format: functional, cell-based; conditions: A549, 72 h
HCT-8 = assay: Antitumor activity against human HCT8 cells after 3 days by MTT assay; format: functional, cell-based; conditions: HCT-8, 72 h
MCF7 [20] = assay: Antitumor activity against human MCF7 cells after 3 days by MTT assay; format: functional, cell-based; conditions: MCF7, 72 h
HT-29 [21] = assay: Antitumor activity against human HT-29 cells after 3 days by MTT assay; format: functional, cell-based; conditions: HT-29, 72 h
[22] = Inhibition of human […] cell proliferation; format: functional, cell-based
P388 = assay: Inhibition of mouse P388 cell proliferation; format: functional, cell-based
MCF7 [23] = assay: Inhibition of human MCF7 cell proliferation; format: functional, cell-based
[24] = Inhibition of human RPMI8226/S cell proliferation; format: functional, cell-based
G-quadruplex DNA = assay: Interaction with G-quadruplex DNA assessed by polymerase stop assay
[25] = Stability in phosphate buffer of pH 7.4 after 6 days; format: physicochemical; conditions: read-out: Stability
Outline: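 Compound dissolved at 1 mM in DMSO, diluted with phosphate buffer pH 7.4 to 1 mL, incubated sealed at 37 °C for 6 days. A t0 aliquot was held at 4 °C. HPLC with 280 nm detection and duplicate injections, with expected degradation products as references. Stability is taken as compound peak area over (compound + degradation product) peak area.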

PC-3 [26] = assay: Ratio of ciprofloxacin IC50 to compound IC50 for human PC3 cells; format: functional
U373 MG = assay: Ratio of ciprofloxacin IC50 to compound IC50 for human U373MG cells; format: functional, U-373MG ATCC
LoVo [27] = assay: Ratio of ciprofloxacin IC50 to compound IC50 for human LoVo cells; format: functional
A549 [28] = assay: Ratio of ciprofloxacin IC50 to compound IC50 for human A549 cells; format: functional
MCF7 [29] = assay: Ratio of ciprofloxacin IC50 to compound IC50 for human MCF7 cells; format: functional

Structure (SMILES): O=C(O)c1cn(C2CC2)c2cc(N3CCNCC3)c(F)cc2c1=O [CIPROFLOXACIN]
- IC50 (PC-3 [1]): 143 µM
- IC50 [2]: 96 µM
- IC50 (LoVo [3]): 89 µM
- IC50 (A549 [4]): 280 µM
- IC50 (MCF7 [5]): 476 µM
- MTD at 672 h [6]: > 80 mg/kg
- IC50 (HeLa [7]): 800 µM
- IC50 (MG-63): 480 µM
- IC50 (NCI-H460 [8]): 60 µM
- IC50 (HeLa [9]): 270 µM
- IC50 (MCF7 [10]): 199 µM
- IC50 (MCF7 [11]): 76 µM
- IC50 (A-431): 135 µM
- IC50 (EJ): 202 µM
- IC50 (SW480): 128 µM
- IC50 (KB): 160 µM
- IC50 (SK-MEL): 196 µM
- IC50 (MC3T3-E1): 120 µM
- IC50 [12]: > 1000 µM
- IC50 (V79): > 1000 µM
- IC50 (K562): > 150 µM
- Activity (NCI-H460 [13]): 35%
- Activity [14]: 104 µM

Structure (SMILES): N[C@H]1CCN(c2c(F)cc3c(=O)c(C(=O)O)cn4c3c2Oc2c-4ccc3ccccc23)C1
- IC50 (HT-29 [15]): 0.05 µM
- Activity [16]: 0.5 µM
- IC50 (DU-145): 0.06 µM
- IC50 (B16): 0.2 µM
- IC50 (NCI-H226): 0.03 µM
- IC50 [17]: 0.08 µM
- Activity [18]: 10 µM

Structure (SMILES): NC1CCN(c2c(F)cc3c(=O)c(C(=O)O)cn4c3c2Oc2ccccc2-4)C1 (configuration not stated)
- IC50 (A549 [19]): 1.3 µM
- IC50 (HCT-8): 0.3 µM
- IC50 (MCF7 [20]): 0.8 µM
- IC50 (HT-29 [21]): 0.5 µM
- IC50 (HT-29 [15]): 0.2 µM
- Activity [16]: 0.5 µM
- IC50 (DU-145): 0.2 µM
- Activity [18]: 50 µM
- IC50 [22]: 0.7 µM
- IC50 (P388): 0.05 µM
- IC50 (MCF7 [23]): 0.7 µM
- IC50 [24]: 0.3 µM

Structure (SMILES): N[C@H]1CCN(c2c(F)cc3c(=O)c(C(=O)O)cn4c3c2Oc2c-4ccc3c2ccc2ccccc23)C1
- IC50 (MCF7 [23]): 1 µM
- IC50 [24]: 0.7 µM
- IC50 (G-quadruplex DNA): 0.7 µM

Structure (SMILES): N[C@@H]1CCN(c2c(F)cc3c(=O)c(C(=O)O)cn4c3c2Oc2c-4ccc3c2ccc2ccccc23)C1
- IC50 (MCF7 [23]): 0.5 µM
- IC50 [24]: 0.3 µM
- IC50 (G-quadruplex DNA): 0.06 µM

Structure (SMILES): CC(C)(C)OC(=O)N1CCN(c2cc3c(cc2F)c(=O)c(C(=O)O)cn3C2CC2)CC1
- remaining at 144 h [25]: > 99%
- IC50 (PC-3 [1]): 26 µM
- IC50 [2]: 35 µM
- IC50 (LoVo [3]): 40 µM
- IC50 (A549 [4]): 18 µM
- IC50 (MCF7 [5]): 13 µM
- Ratio IC50 (PC-3 [26]): 2
- Ratio IC50 (U373 MG): 2
- Ratio IC50 (LoVo [27]): 2
- Ratio IC50 (A549 [28]): 2
- Ratio IC50 (MCF7 [29]): 2
- MTD at 672 h [6]: > 80 mg/kg

Structure (SMILES): N[C@@H]1CCN(c2c(F)cc3c(=O)c(C(=O)O)cn4c3c2Oc2c-4ccc3ccccc23)C1
- IC50 (HT-29 [15]): 0.03 µM
- Activity [16]: 0.2 µM
- IC50 (NCI-H226): 0.01 µM
- IC50 [17]: 0.005 µM
- Activity [18]: 3 µM

Structure (SMILES): O=C(O)c1cn(C2CC2)c2cc(N3CCN(C(=O)CCl)CC3)c(F)cc2c1=O
- remaining at 144 h [25]: > 99%
- IC50 (PC-3 [1]): 8 µM
- IC50 [2]: 4 µM
- IC50 (LoVo [3]): 17 µM
- IC50 (A549 [4]): 10 µM
- IC50 (MCF7 [5]): 23 µM
- Ratio IC50 (PC-3 [26]): 5
- Ratio IC50 (U373 MG): 5
- Ratio IC50 (LoVo [27]): 5
- Ratio IC50 (A549 [28]): 5
- Ratio IC50 (MCF7 [29]): 5
- MTD at 672 h [6]: > 80 mg/kg
